This passage reports IC50 and Activity results from ChEMBL document CHEMBL4028832, “Design and synthesis of 1,2,3-triazolo-phenanthrene hybrids as cytotoxic agents” (Bioorg Med Chem Lett, 2017).

Experiment [1] has as its system A549. As to the kind of experiment: Cytotoxicity against human A549 cells after 48 hrs by MTT assay. The format is functional, cell-based. Particulars: A549, 48 h. The essentials: (§1)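 The human cancer lines and mouse 4T1 breast cells were treated with compound for 48 h and assessed by MTT assay. IC50 is the concentration giving 50% inhibition. 5-Fluorouracil served as the MTT standard.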
Background: Formazan colour is commonly taken as a measure of viable cells.

In experiment [2] the test system is MDA-MB-231. The experiment in a line: Cytotoxicity against human MDA-MB-231 cells after 48 hrs by MTT assay. The format is functional, cell-based. The conditions noted are these: MDA-MB-231, 48 h. The essentials: as §1
The test system of experiment [3] is MDA-MB-453. As to the kind of experiment: Cytotoxicity against human MDA-MB-453 cells after 48 hrs by MTT assay. The format is functional, cell-based. The conditions noted are these: MDA-MB-453, 48 h. The procedure, abridged:
as §1

The test system of experiment [4] is HGC-27. As to the kind of experiment: Cytotoxicity against human HGC27 cells after 48 hrs by MTT assay. The format is functional, cell-based. The conditions noted are these: HGC-27, 48 h. The procedure, abridged:
as §1

In experiment [5] the test system is HeLa. The experiment in a line: Cytotoxicity against human HeLa cells after 48 hrs by MTT assay. In kind it is functional, cell-based. The essentials: as §1
The test system of experiment [6] is PC-3. The experiment in a line: Cytotoxicity against human PC3 cells after 48 hrs by MTT assay. The format is functional, cell-based. Particulars: PC-3, 48 h. The essentials:
as §1

The subject of experiment [7] is 4T1. As to the kind of experiment: Cytotoxicity against mouse 4T1 cells after 48 hrs by MTT assay. The format is functional, cell-based. Particulars: 4T1, 48 h. The essentials: as §1
Experiment [8] deals with BT-549. The experiment in a line: Cytotoxicity against human BT549 cells after 48 hrs by MTT assay. The format is functional, cell-based. The conditions noted are these: BT-549, 48 h. The procedure, abridged:
as §1

Experiment [9] concerns DU-145. The experiment in a line: Cytotoxicity against human DU145 cells after 48 hrs by MTT assay. The format is functional, cell-based. The conditions noted are these: DU-145, 48 h. The essentials: as §1
Experiment [10] is filed under the species Bos taurus. The experiment in a line: Binding affinity to calf thymus DNA assessed as increase in viscosity at 5 uM by Rolling-ball viscometric method.

What is called IC50 is the concentration at which inhibition is half-maximal.

The structures appear in SMILES notation. Calls of active or inactive are those of the source. The rule behind the calls is not given here.

In the case of `COc1cc2cc(Cn3cc(COc4ccc(Br)cc4)nn3)c3cc(OC)c(OC)cc3c2cc1OC`, the IC50 in experiment [1] is more than 20 µM; in experiment [2] it was more than 20 µM; in experiment [3] it was more than 20 µM; in [4] it was 3.9 µM; in experiment [5], 3.8 µM; in experiment [6], more than 20 µM. Besides, the half-maximal inhibitory concentration (IC50) in experiment [7], in experiment [8] and in experiment [9] was more than 20 µM each time.
For the compound `COc1cc2cc(Cn3cc(COc4ccccc4OC)nn3)c3cc(OC)c(OC)cc3c2cc1OC`, the 50% inhibitory concentration (IC50) was more than 20 µM in experiment [1]; more than 20 µM in experiment [2]; more than 20 µM in [3]; 9.1 µM in experiment [4]; 11.2 µM in experiment [5]; more than 20 µM in experiment [6]. Besides, the half-maximal inhibitory concentration (IC50) in [7], in experiment [8] and in [9] was more than 20 µM each time.
As for `COc1cc2cc(Cn3cc(COc4cc(OC)c(OC)c(OC)c4)nn3)c3cc(OC)c(OC)cc3c2cc1OC`, the 50% inhibitory concentration (IC50) in experiment [1] was more than 20 µM; in [2] it was 19.2 µM; in experiment [3], more than 20 µM; in experiment [4] it was 14.8 µM; in [5], more than 20 µM; in experiment [6], more than 20 µM. Besides, the IC50 in experiment [7], in experiment [8] and in experiment [9] was more than 20 µM each time.
As for `COc1cc2cc(Cn3cc(COc4ccc(OCc5ccccc5)cc4)nn3)c3cc(OC)c(OC)cc3c2cc1OC`, the IC50 is more than 20 µM in experiment [1]; more than 20 µM in experiment [2]; more than 20 µM in experiment [3]; 9.6 µM in experiment [4]; 21.1 µM in experiment [5]; more than 20 µM in experiment [6]. Also, the concentration for half-maximal inhibition (IC50) is 9.3 µM in experiment [7], 14.3 µM in experiment [8] and more than 20 µM in experiment [9].
For `COc1cc2cc(Cn3cc(CCO)nn3)c3cc(OC)c(OC)cc3c2cc1OC`, the half-maximal inhibitory concentration (IC50) is more than 20 µM in experiment [1]; more than 20 µM in experiment [2]; more than 20 µM in experiment [3]; 14.2 µM in [4]; 17.2 µM in experiment [5]; more than 20 µM in experiment [6]. For the same compound, the IC50 in experiment [7], in [8] and in experiment [9] was more than 20 µM each time.
`COc1cc2cc(Cn3cc(CN4C(=O)c5ccc(C)cc5C4=O)nn3)c3cc(OC)c(OC)cc3c2cc1OC`: in experiment [10], the result was Active. For the same compound, the IC50 is 12.3 µM in experiment [1]; 4.6 µM in experiment [2]; 6.5 µM in [3]; 3.5 µM in experiment [4]; 2.7 µM in experiment [5]; 7.12 µM in experiment [6]. For the same compound, the half-inhibitory concentration (IC50) in experiment [7] amounted to 10 µM; in experiment [8], 3.9 µM; in experiment [9], 1.87 µM.
`COc1cc2cc(Cn3cc(COc4c(C)cc(C)cc4C)nn3)c3cc(OC)c(OC)cc3c2cc1OC`: the IC50 in [1] is more than 20 µM; in [2], more than 20 µM; in experiment [3] it was 12.6 µM; in experiment [4] it was more than 20 µM; in [5], 17.6 µM; in experiment [6], more than 20 µM. Besides, the values for the IC50 in [7], in experiment [8] and in experiment [9] were 6.2 µM, 12.4 µM and more than 20 µM, respectively.
On to `C=CCc1ccc(OCc2cn(Cc3cc4cc(OC)c(OC)cc4c4cc(OC)c(OC)cc34)nn2)c(OC)c1`, for which the IC50 in [1] is more than 20 µM; in experiment [2], more than 20 µM; in experiment [3] it was more than 20 µM; in experiment [4], 7.6 µM; in experiment [5] it was 7.12 µM; in experiment [6] it was more than 20 µM. Also, the half-inhibitory concentration (IC50) was 7.3 µM in [7], more than 20 µM in experiment [8] and more than 20 µM in experiment [9].
Turning to `COc1cc2cc(Cn3cc(COc4ccc(-c5ccccc5)cc4)nn3)c3cc(OC)c(OC)cc3c2cc1OC`, the IC50 was more than 20 µM in experiment [1]; more than 20 µM in experiment [2]; more than 20 µM in experiment [3]; more than 20 µM in experiment [4]; more than 20 µM in experiment [5]; 12.5 µM in experiment [6]. Also, the concentration for half-maximal inhibition (IC50) is 10.8 µM in experiment [7], more than 20 µM in experiment [8] and more than 20 µM in experiment [9].
Take `COc1cc2cc(Cn3cc(CN4C(=O)c5ccccc5C4=O)nn3)c3cc(OC)c(OC)cc3c2cc1OC`: the IC50 was more than 20 µM in experiment [1]; 11.8 µM in experiment [2]; more than 20 µM in experiment [3]; 7.5 µM in experiment [4]; 12.6 µM in experiment [5]; 7.6 µM in experiment [6]. Further, the IC50 in [7] was 11.3 µM; in experiment [8], more than 20 µM; in [9], 2.6 µM.
For `COc1cc2cc(Cn3cc(CN4CCCc5ccccc54)nn3)c3cc(OC)c(OC)cc3c2cc1OC`, the IC50 was more than 20 µM in experiment [1]; more than 20 µM in experiment [2]; more than 20 µM in [3]; more than 20 µM in [4]; more than 20 µM in [5]; 13.9 µM in experiment [6]. Moreover, the half-maximal inhibitory concentration (IC50) in [7], in experiment [8] and in [9] was more than 20 µM in each case.
Consider `COc1cc2cc(Cn3cc(COc4c(Br)cccc4Br)nn3)c3cc(OC)c(OC)cc3c2cc1OC`, for which the 50% inhibitory concentration (IC50) in experiment [1] is more than 20 µM; in experiment [2], more than 20 µM; in experiment [3], more than 20 µM; in experiment [4], 3.6 µM; in [5] it was 5.15 µM; in experiment [6], 14.1 µM. Moreover, the IC50 in experiment [7] was 7.4 µM; in [8], more than 20 µM; in [9], more than 20 µM.
On to `COc1cc2cc(Cn3cc(COc4ccc5c(c4)OCO5)nn3)c3cc(OC)c(OC)cc3c2cc1OC`, for which the IC50 is 14.5 µM in experiment [1]; 12.6 µM in [2]; 18.9 µM in experiment [3]; 9.5 µM in experiment [4]; more than 20 µM in [5]; 13.2 µM in experiment [6]. Also, the IC50 is 6.5 µM in [7], 18.1 µM in [8] and 16.7 µM in experiment [9].
For `O=c1[nH]cc(F)c(=O)[nH]1` [FLUOROURACIL], the IC50 in [1] is 1.6 µM; in experiment [2], 4.33 µM; in [4], 14.7 µM; in experiment [5], 1.86 µM; in [6], 1.2 µM; in experiment [9] it was 2.18 µM.
Turning to `COc1ccc2c3c(c4cc(OC)c(OC)cc4c2c1)C[C@H]1CCCN1C3` [(-)-ANTOFINE], it took 0.012 µM to reach half-maximal inhibition in experiment [2] (IC50). In other words, the double-digit nanomolar range.
As to `COc1cc2cc(Cn3cc(CO)nn3)c3cc(OC)c(OC)cc3c2cc1OC`, the IC50 was more than 20 µM in experiment [1]; 6.8 µM in [2]; 13.5 µM in experiment [3]; more than 20 µM in experiment [4]; 18.3 µM in experiment [5]; more than 20 µM in [6]. Further, the 50% inhibitory concentration (IC50) in experiment [7] is more than 20 µM; in experiment [8] it was 8.2 µM; in experiment [9], more than 20 µM.
